Published values from different studies.
Each line is one published result; the experiments were not run side by side.
Target: 3-phosphoinositide-dependent protein kinase 1 (PDPK1, Homo sapiens, UniProt O15530)
Residues used in one study (O15530 1-556): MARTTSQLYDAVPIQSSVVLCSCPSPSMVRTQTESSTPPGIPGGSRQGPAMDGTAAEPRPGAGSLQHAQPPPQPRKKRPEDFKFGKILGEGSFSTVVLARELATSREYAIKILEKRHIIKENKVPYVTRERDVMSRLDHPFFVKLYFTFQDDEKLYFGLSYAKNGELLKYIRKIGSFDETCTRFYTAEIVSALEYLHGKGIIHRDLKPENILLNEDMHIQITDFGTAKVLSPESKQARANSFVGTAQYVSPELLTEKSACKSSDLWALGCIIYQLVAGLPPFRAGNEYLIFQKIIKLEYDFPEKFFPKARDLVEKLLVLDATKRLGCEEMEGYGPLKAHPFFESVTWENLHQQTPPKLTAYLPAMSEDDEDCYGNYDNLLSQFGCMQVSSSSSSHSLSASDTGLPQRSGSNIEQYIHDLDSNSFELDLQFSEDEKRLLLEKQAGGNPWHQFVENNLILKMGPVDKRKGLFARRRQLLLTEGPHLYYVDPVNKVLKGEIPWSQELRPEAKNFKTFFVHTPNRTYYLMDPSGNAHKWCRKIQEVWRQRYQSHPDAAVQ

SMILES | read-out | action | technique | tested at | endpoint | result
O=c1[nH]c2ccccc2n1C1CCN(Cc2ccc(-c3[nH]c4cc5ncnc5cc4nc3-c3ccccc3)cc2)CC1 | cell-free assay |  |  | 0.5 µM | remaining signal | 107%
COc1ncccc1-c1cnn2ccc(N3CCN(C(=O)OC(C)C)CC3)nc12 | binding |  | competition with immobilised ligand | 1 µM | remaining binding | 82%
C#Cc1n[nH]c2c(-c3cn([C@@H](C)c4ccccc4)c(=O)[nH]c3=O)cc(F)cc12 | enzyme activity | inhibitor |  | 0.1 µM | inhibition | 4%
Nc1ncc(-c2nc(N3CCOCC3)nc(N3CCOCC3)n2)c(C(F)F)n1 | binding |  | competition with immobilised ligand | 10 µM | remaining binding | 83%
CC(C)(C)c1cc(C=C(C#N)C#N)cc(Br)c1O | enzyme activity | inhibitor |  | 0.5 µM | remaining activity | 102%
Cn1cncc1[C@@](O)(COc1ccc(C#N)cc1-c1ccc(OC(F)(F)F)cc1)c1ccc(C#N)cc1 | cell-free assay |  | competition with immobilised ligand | 1 µM | remaining binding | 96%
Cn1cc(-c2cc(F)cc(N3CCn4c(cc5c4CCCC5)C3=O)c2CO)cc(Nc2ccc(N3CCN(C4COC4)CC3)cn2)c1=O | enzyme activity | inhibitor |  | 0.1 µM | inhibition | 1%
Cc1nn(C)cc1-c1nc2c(N3CCN(Cc4ccc(Cl)cc4)CC3)c(Cl)cnc2[nH]1 | binding |  | competition with immobilised ligand | 1 µM | remaining binding | 100%
C#Cc1n[nH]c2c(-c3cn([C@@H](C)c4ccccn4)c(=O)[nH]c3=O)cc(F)cc12 | enzyme activity | inhibitor |  | 0.1 µM | inhibition | 4.7%
